Test results from ChEMBL document CHEMBL1255465, “Persistence of uropathogenic Escherichia coli in the face of multiple antibiotics” (Antimicrob Agents Chemother, 2010).
Calls of active or inactive are those of the source. No cut-off for these calls is given here.

Legend:
5637 [1] = assay: Cytotoxicity against human 5637 cells assessed as mild induction of cell death by LDH release assay; assay type: cell-based
Escherichia coli [2] = assay: Antibacterial activity against uropathogenic Escherichia coli UTI89 infected in human 5637 cells assessed as decrease in intracellular bacterial level at 200 to 300 ug/ml after 12 hrs by serial dilution method; assay type: functional, organism-based
In short: (§1)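 Confluent 5637 monolayers in triplicate infected with UTI89 (24-h static LB culture, type 1 pili) at MOI ~15 and spun 600 × g for 5 min. After 2 h: gentamicin 100 μg/ml for 2 h, then 10 μg/ml for 14 h. Then 12 h with drug at two concentrations. Cells lysed in 0.4% Triton X-100 and plated on LB agar. Titers expressed relative to 800 μg/ml gentamicin. ≥3 independent assays.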

5637 [3] = assay: Cytotoxicity against human 5637 cells assessed as mild induction of cell death by trypan blue exclusion assay; assay type: cell-based
In short: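 Integrity of 5637 cells after drug treatment assessed by 0.4% trypan blue exclusion, following a standard protocol.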

Escherichia coli [4] = assay: Antibacterial activity against uropathogenic Escherichia coli UTI89 assessed as degradation of preexisting biofilm after 24 hrs by microscopy; assay type: functional, organism-based
In short: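 UTI89 diluted 1:100 into M9 medium and grown statically 48 h at 37°C in microtiter wells. Nonadherent cells removed, fresh M9 ± drug added for 24 h, using the higher of two tested concentrations. Viable bacteria in biofilms visualized by Live/Dead BacLight staining and microscopy.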

Escherichia coli [5] = assay: Antibacterial activity against uropathogenic Escherichia coli UTI89 infected in human 5637 cells assessed as decrease in intracellular bacterial level at 800 to 1200 ug/ml after 12 hrs by serial dilution method; assay type: functional, organism-based
In short: (§2)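 UTI89 was grown 24 h static in LB (type 1 pili) and added to confluent 5637 monolayers at MOI ~15, spun 600 × g for 5 min. After 2 h at 37°C: gentamicin 100 μg/ml for 2 h, then 10 μg/ml for 14 h. Next, 12 h with antibiotic at two concentrations. Lysis in 0.4% Triton X-100, serial-dilution plating; titers relative to 800 μg/ml gentamicin. ≥3 independent assays in triplicate, mean ± SEM.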

Escherichia coli [6] = assay: Antibacterial activity against uropathogenic Escherichia coli UTI89 infected in human 5637 cells assessed as decrease in intracellular bacterial level at 1200 to 1600 ug/ml after 12 hrs by serial dilution method; assay type: functional, organism-based; in short: as §1
Escherichia coli [7] = assay: Antibacterial activity against uropathogenic Escherichia coli UTI89 assessed as inhibition of biofilm formation after 24 hrs by microtiterplate-based assay; assay type: functional, organism-based
In short: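 Biofilms of UTI89 formed for 48 h at 37°C without shaking in M9 (1:100 inoculum, triplicate wells). Fresh M9 ± drug (higher of two tested concentrations) then added for 24 h. Biomass stained with 0.1% crystal violet, solubilized in DMSO, read at A562, and expressed relative to untreated controls. Three independent experiments.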

Escherichia coli [8] = assay: Antibacterial activity against uropathogenic Escherichia coli UTI89 infected in human 5637 cells assessed as decrease in intracellular bacterial level at 300 to 500 ug/ml after 12 hrs by serial dilution method; assay type: functional, organism-based; in short: as §2
Escherichia coli [9] = assay: Antibacterial activity against uropathogenic Escherichia coli UTI89 infected in human 5637 cells assessed as decrease in intracellular bacterial level at 250 to 300 ug/ml after 12 hrs by serial dilution method; assay type: functional, organism-based; in short: as §1
Escherichia coli [10] = assay: Antibacterial activity against uropathogenic Escherichia coli UTI89 infected in human 5637 cells assessed as decrease in intracellular bacterial level at 1000 to 3000 ug/ml after 12 hrs by serial dilution method; assay type: functional, organism-based; in short: as §1
Escherichia coli [11] = assay: Antibacterial activity against uropathogenic Escherichia coli UTI89 infected in human 5637 cells assessed as decrease in intracellular bacterial level at 400 to 700 ug/ml after 12 hrs by serial dilution method; assay type: functional, organism-based; in short: as §1
[12] = Drug level in Escherichia coli UTI89-infected CBA/J mouse urine at 200 ug/kg, sc after 2 hrs; assay type: ADME, organism-based; details: in vivo, 0.2 mg/kg
In short: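 Urine was collected 2 h after dosing by gentle bladder pressure. 10-μl aliquots went onto 7-mm sterile filter discs laid on fresh UTI89 lawns on LB agar. Clearance diameters were read after 24 h at 37°C, and levels were calculated from standard curves of discs with known antibiotic concentrations.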

Escherichia coli [13] = assay: Antibacterial activity against uropathogenic Escherichia coli UTI89 infected in CBA/J mouse assessed as decrease in bacterial invasion into layers of urothelium at 700 ug/kg, po administered on day 3 postinfection daily for 3 days measured on day 9 post-inoculation in presence of Triton X-100; assay type: functional, organism-based
Escherichia coli [14] = assay: Antibacterial activity against uropathogenic Escherichia coli UTI89 infected in CBA/J mouse assessed as decrease in bacterial load in bladder at 700 ug/kg, po administered on day 3 postinfection daily for 3 days measured on day 9 post-inoculation; assay type: functional, organism-based; details: Urinary bladder
In short: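 Female CBA/J mice, 7–8 weeks old, inoculated transurethrally with ~10^7 CFU UTI89 (24-h static LB culture) in 50 μl PBS. From day 3, one oral gavage daily for 3 days, 50 μl; controls given water. On day 9, bladders homogenized in PBS with 0.025% Triton X-100 and plated on LB agar for CFU. 11 mice from two experiments; Mann-Whitney U test.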

Escherichia coli [15] = assay: Antibacterial activity against uropathogenic Escherichia coli UTI89 isolated from urine samples of infected CBA/J mouse after 24 hrs by disk diffusion assay; assay type: functional, organism-based
In short: (§3)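 Urine collected by gentle bladder pressure 2 h after oral dosing of UTI89-infected CBA/J mice. 10 μl spotted on 7-mm filter discs, placed on fresh UTI89 lawns on LB agar. Clearance diameter measured after 24 h at 37°C. Urine drug level calculated from standard curves of discs holding known antibiotic concentrations.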

[16] = Drug level in Escherichia coli UTI89-infected CBA/J mouse urine at 700 ug/kg, po after 2 hrs; assay type: ADME, organism-based; details: in vivo, 0.7 mg/kg; in short: as §3
Escherichia coli [17] = assay: Antibacterial activity against uropathogenic Escherichia coli UTI89 infected in human 5637 cells assessed as decrease in intracellular bacterial level at 12 to 100 ug/ml after 12 hrs by serial dilution method; assay type: functional, organism-based; in short: as §1
Escherichia coli [18] = assay: Antibacterial activity against uropathogenic Escherichia coli UTI89 infected in CBA/J mouse assessed as decrease in bacterial invasion into layers of urothelium at 700 ug/kg, po administered on day 3 postinfection daily for 3 days measured on day 9 post-inoculation; assay type: functional, organism-based
Escherichia coli [19] = assay: Antibacterial activity against pGEN-GFP carrying uropathogenic Escherichia coli UTI89 isolated from bladder samples of infected CBA/J mouse assessed as decrease in growth of intracellular bacterial community at 12 ug/ml treated 6 hrs postinfection measured after 18 hrs; assay type: functional, organism-based
In short: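 Bladders from female CBA/J mice taken 6 h after transurethral inoculation with GFP(LVA)-plasmid UTI89, then halved, splayed and pinned lumen-up under Ringer solution (pH 7.4). Drug combination added at 12 and 700 μg/ml. GFP-positive IBCs counted by fluorescence stereomicroscopy at set times up to 18 h. n = 8 mice per group; Mann-Whitney U test.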

Escherichia coli [20] = assay: Antibacterial activity against uropathogenic Escherichia coli UTI89 infected in human 5637 cells assessed as decrease in intracellular bacterial level at 600 to 1000 ug/ml after 12 hrs by serial dilution method; assay type: functional, organism-based; in short: as §1
Escherichia coli [21] = assay: Antibacterial activity against uropathogenic Escherichia coli UTI89 infected in CBA/J mouse assessed as decrease in bacterial invasion into layers of urothelium at 200 ug/kg, sc administered on day 3 postinfection daily for 3 days measured on day 9 post-inoculation; assay type: functional, organism-based
Escherichia coli [22] = assay: Antibacterial activity against uropathogenic Escherichia coli UTI89 infected in CBA/J mouse assessed as decrease in bacterial load in bladder at 200 ug/kg, sc administered on day 3 postinfection daily for 3 days measured on day 9 post-inoculation; assay type: functional, organism-based; details: Urinary bladder
Escherichia coli [23] = assay: Antibacterial activity against uropathogenic Escherichia coli UTI89 infected in CBA/J mouse assessed as decrease in bacterial invasion into layers of urothelium at 200 ug/kg, sc administered on day 3 postinfection daily for 3 days measured on day 9 post-inoculation in presence of Triton X-100; assay type: functional, organism-based
Escherichia coli [24] = assay: Antibacterial activity against uropathogenic Escherichia coli UTI89 infected in human 5637 cells assessed as decrease in intracellular bacterial level at 400 to 800 ug/ml after 12 hrs by serial dilution method; assay type: functional, organism-based; in short: as §2
Escherichia coli [25] = details: UTI89, Urinary bladder, 2 mg/kg
Escherichia coli [26] = details: UTI89, Urothelium, 2 mg/kg
Escherichia coli [27] = details: UTI89, Urothelium, 2 mg/kg; remark: listed apart in the source
Escherichia coli [28] = details: UTI89, 5637, 2 to 3 ug/ml
Escherichia coli [29] = assay: Antibacterial activity against uropathogenic Escherichia coli UTI89 infected in human 5637 cells assessed as decrease in intracellular bacterial level at 1000 to 2000 ug/ml after 12 hrs by serial dilution method; assay type: functional, organism-based; in short: as §1

Row | Compound | Activity 5637 [1] | Activity 5637 [3] | Activity (Escherichia coli [4]) | also measured
1 | C[C@H]1COc2c(N3CCN(C)CC3)c(F)cc3c(=O)c(C(=O)O)cn1c23.C[C@H]1COc2c(N3CCN(C)CC3)c(F)cc3c(=O)c(C(=O)O)cn1c23.O [LEVOFLOXACIN] | Toxic | Toxic | Active | inhibition (Escherichia coli [2]): Active
2 | CCn1cc(C(=O)O)c(=O)c2ccc(C)nc21 [NALIDIXIC ACID] | Toxic | Toxic | Active | inhibition (Escherichia coli [5]): Active
3 | CC1=C(C(=O)O)N2C(=O)[C@@H](NC(=O)[C@H](N)c3ccc(O)cc3)[C@H]2SC1 [CEFADROXIL] | Toxic | Toxic | Active | inhibition (Escherichia coli [6]): Active; Biofilm inhibition activity (Escherichia coli [7]): Active
4 | CCn1cc(C(=O)O)c(=O)c2cc(F)c(N3CCNCC3)cc21 [NORFLOXACIN] | Toxic | Toxic | Active | inhibition (Escherichia coli [8]): Active
5 | CCOc1ccc2ccccc2c1C(=O)N[C@@H]1C(=O)N2[C@@H]1SC(C)(C)[C@@H]2C(=O)O [NAFCILLIN] | Toxic | Toxic | Active | inhibition (Escherichia coli [6]): Active
6 | CN(C)[C@@H]1C(O)=C(C(N)=O)C(=O)[C@@]2(O)C(O)=C3C(=O)c4c(O)cccc4[C@@](C)(O)[C@H]3C[C@@H]12 [TETRACYCLINE] | Toxic | Toxic | Active | inhibition (Escherichia coli [9]): Active
7 | NC[C@H]1O[C@H](O[C@H]2[C@H](O)[C@@H](O[C@H]3O[C@H](CO)[C@@H](O)[C@H](N)[C@H]3O)[C@H](N)C[C@@H]2N)[C@H](O)[C@@H](O)[C@@H]1O [KANAMYCIN] | Toxic | Toxic | Active | inhibition (Escherichia coli [10]): Active
8 | CC1COc2c(N3CCN(C)CC3)c(F)cc3c(=O)c(C(=O)O)cn1c23 (centres undefined) [OFLOXACIN] | Toxic | Toxic | Active | inhibition (Escherichia coli [11]): Active
9 | GENTAMICIN [listing 1 of 2 here] | Toxic | Toxic | – | Drug uptake [12]: 2 mg/mL
10 | C[C@@H]1CN(c2c(F)c(N)c3c(=O)c(C(=O)O)cn(C4CC4)c3c2F)C[C@H](C)N1 [SPARFLOXACIN] | Toxic | Toxic | Active | inhibition (Escherichia coli [13]): Active; inhibition (Escherichia coli [14]): Active; Activity (Escherichia coli [15]): Active; Drug uptake [16]: 0.3 µg/mL; inhibition (Escherichia coli [17]): Active; inhibition (Escherichia coli [18]): inactive; inhibition (Escherichia coli [19]): Active; Biofilm inhibition activity (Escherichia coli [7]): Active
11 | O=C1CN(/N=C/c2ccc([N+](=O)[O-])o2)C(=O)N1 [NITROFURANTOIN] | Toxic | Toxic | Active | inhibition (Escherichia coli [8]): Active
12 | CC1(C)S[C@@H]2[C@H](NC(=O)Cc3ccccc3)C(=O)N2[C@H]1C(=O)O [PENICILLIN G] | Toxic | Toxic | Active | inhibition (Escherichia coli [20]): Active; Biofilm inhibition activity (Escherichia coli [7]): Active
13 | GENTAMICIN [listing 2 of 2 here] | – | – | Active | inhibition (Escherichia coli [21]): inactive; inhibition (Escherichia coli [22]): inactive; Activity (Escherichia coli [15]): Active; inhibition (Escherichia coli [23]): Active; inhibition (Escherichia coli [24]): Active
14 | O=C(O)c1cn(C2CC2)c2cc(N3CCNCC3)c(F)cc2c1=O [CIPROFLOXACIN] | Toxic | Toxic | Active | inhibition (Escherichia coli [25]): Active; Activity (Escherichia coli [15]): Active; inhibition (Escherichia coli [26]): Active; inhibition (Escherichia coli [27]): inactive; inhibition (Escherichia coli [28]): Active
15 | NCC[C@H](O)C(=O)N[C@@H]1C[C@H](N)[C@@H](O[C@H]2O[C@H](CN)[C@@H](O)[C@H](O)[C@H]2O)[C@H](O)[C@H]1O[C@H]1O[C@H](CO)[C@@H](O)[C@H](N)[C@H]1O [AMIKACIN] | Toxic | Toxic | Active | inhibition (Escherichia coli [29]): Active
